MEKK2wt PB1 HTS: modulators of MEK5 binding to wildtype MEKK2, primary screen, biochemical, multiplex bead flow cytometry, Alexa488-MEK5; 1.1% of 290,000 active; AID 1531, 2009; Alexa488-MEK5 binding to MEKK2 WT; actives lie on both sides; binding response (% of control), % at 10 µM; in the data active = binding response below about 67% or above about 130%
UBC13 inh: UBC13 polyubiquitin chain formation inhibitors, primary screen, biochemical, TR-FRET, uHTS; Ubiquitin-conjugating enzyme E2 N (Homo sapiens), P61088; inhibition, % at 20 µM; 0.47% of 330,000 active; in the data active = inhibition above about 45%, passing the limit was not always enough
MEKK3 PB1 HTS: modulators of MEKK3-MEK5 PB1 binding, primary screen, biochemical, wildtype MEKK3, multiplex bead flow cytometry, Alexa488-MEK5; binding response (% of control), % at 10 µM; bead-based flow cytometry, Alexa488-MEK5 binding to MEKK3; actives lie on both sides; 0 = blocked by unlabeled MEK5, 100 = vehicle; 1.4% of 290,000 active; AID 1529, 2009;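 active = binding response more than 3 SD above or below the average of its plate-row segment, actives on both sides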;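 note: Alexa488 bead fluorescence after subtracting the streptavidin-only scavenger bead signal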
MEKK2 mut-MEK5: MEK5 binding signal on mutant MEKK2 PB1, primary screen, biochemical, multiplex bead flow cytometry, Alexa488-MEK5; Alexa488-MEK5 binding to MEKK2 mutant; AID 1530, 2009; 0.35% of 290,000 active; percent response, % at 10 µM; in the data active = percent response above about 24%, passing the limit was not always enough
Pemphigus Ab inh: inhibitors of pemphigus antibody binding to DSG3, primary screen, biochemical, bead-based, flow cytometry, scFv-GFP. binding (percent of control), % at 10 µM. AID 588358, 2011. 0.48% of 310,000 active. DSG3-coupled beads, scFv-anti-DSG3-GFP binding; hits give low values. Desmoglein-3 (Homo sapiens), P32926;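 active = binding more than 3 SD below its plate's average and above zero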;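 note: hits lower antibody fragment binding to DSG3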
Target sequence (P32926 whole entry, looked up, the tested form may be a part): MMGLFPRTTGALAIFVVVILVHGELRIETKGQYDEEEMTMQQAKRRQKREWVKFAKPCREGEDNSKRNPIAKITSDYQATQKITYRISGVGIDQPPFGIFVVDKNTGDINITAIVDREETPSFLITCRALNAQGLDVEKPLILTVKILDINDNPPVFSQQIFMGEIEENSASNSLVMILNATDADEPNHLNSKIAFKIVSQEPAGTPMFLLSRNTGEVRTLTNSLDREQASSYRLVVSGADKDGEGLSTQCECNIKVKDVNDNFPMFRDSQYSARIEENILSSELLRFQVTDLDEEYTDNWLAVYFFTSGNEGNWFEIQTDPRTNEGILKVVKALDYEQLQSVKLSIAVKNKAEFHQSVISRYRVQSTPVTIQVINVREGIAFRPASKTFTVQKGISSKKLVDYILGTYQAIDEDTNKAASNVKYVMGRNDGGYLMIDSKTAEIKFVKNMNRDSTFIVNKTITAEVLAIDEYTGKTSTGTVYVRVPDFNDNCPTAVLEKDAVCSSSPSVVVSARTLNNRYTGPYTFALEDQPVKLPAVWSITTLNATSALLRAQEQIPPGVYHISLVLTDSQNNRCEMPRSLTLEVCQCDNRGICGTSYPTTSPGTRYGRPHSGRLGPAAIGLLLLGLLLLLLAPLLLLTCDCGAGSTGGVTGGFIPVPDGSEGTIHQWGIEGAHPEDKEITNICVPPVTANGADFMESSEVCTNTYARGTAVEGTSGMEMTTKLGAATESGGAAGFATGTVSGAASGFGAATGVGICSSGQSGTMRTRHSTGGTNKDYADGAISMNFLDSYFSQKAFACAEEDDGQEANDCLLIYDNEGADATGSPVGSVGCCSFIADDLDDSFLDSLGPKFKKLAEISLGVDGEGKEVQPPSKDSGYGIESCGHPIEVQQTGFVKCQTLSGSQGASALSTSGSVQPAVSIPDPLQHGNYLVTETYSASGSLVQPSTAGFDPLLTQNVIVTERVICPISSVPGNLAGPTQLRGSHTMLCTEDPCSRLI
Apaf1 inhib: inhibitors of human Apaf-1 apoptosome, primary screen, biochemical, DEVD-Rh110 fluorescence, uHTS; Apoptotic protease-activating factor 1 (Homo sapiens), O14727; reconstituted apoptosome caspase-3 activity; inhibition, % at 20 µM; 0.71% of 330,000 active; active = inhibition of at least 40% at 20 µM;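 note: plate controls were DMSO wells for no effect and DEVD-CHO caspase inhibitor wells for full effect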
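Assay system: Apoptosome proteins | Medium: pH 7.5 Hepes buffer with CHAPS, BSA, DTT | Also added: Cytochrome c and DEVD-Rh110 substrate | Times: 30 min plus 50 min, RT | Detection: Rhodamine 110 fluorescence at Ex 480/Em 540 nm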
MEKK2wt confirm: modulators of MEK5 binding to wildtype MEKK2, confirmation, biochemical, single concentration, multiplex bead flow cytometry; shares compounds with MEKK3 PB1 HTS; Alexa488-MEK5 binding to MEKK2 WT; actives lie on both sides; binding response (% of control), % at 10 µM; 2.4% of 5,900 active; AID 1892, 2009; in the data active = binding response below about 16% or above about 210%; inactive = in between
MEKK2mut-MEK5: mutant MEKK2 PB1-MEK5 binding signal retest – biochemical, single concentration, multiplex bead flow cytometry, confirmation; shares compounds with MEKK3 PB1 HTS; 2% of 5,900 active; Alexa488-MEK5 binding to MEKK2 mutant; percent response, % at 10 µM; in the data active = percent response mostly above about 71%, no sharp cut-off; inactive = mostly below about 38%;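 note: higher means compound restores mutant binding toward wildtype level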
MEKK3-MEK5 inh: MEKK3 wild-type PB1 binding to MEK5, inhibitors, confirmation, biochemical, bead multiplex flow cytometry, single concentration, wildtype | shares compounds with MEKK3 PB1 HTS | Alexa488-MEK5 binding to MEKK3; hits give low values | binding response (% of control), % at 10 µM | 1.8% of 5,900 active | AID 1894, 2009;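 active = binding response below 72% of control, or above a set upper limit, though filed actives all read lower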;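 note: 100% = DMSO only wells and 0% = binding blocked by excess unlabeled MEK5; lower values mean stronger disruption of MEK5 binding to MEKK3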
* = called active by the depositor; nt = no result given; [ ] = dose if it differs, or a comment. Only some compounds are listed: those with a hit (about 3.2% of all), similar ones and a draw of the others.

SMILES | MEKK2wt PB1 HTS | UBC13 inh | MEKK3 PB1 HTS | MEKK2 mut-MEK5 | Pemphigus Ab inh | Apaf1 inhib | MEKK2wt confirm | MEKK2mut-MEK5 | MEKK3-MEK5 inh
COc1ccc2c(C)cc(SCC#N)nc2c1 | 58.0*[inhibitor] | 6.0 | 102.0 | 38.0* | 119.7 | -12.4 | 101.0 | -8.0 | 103.0
CC1CCC(NC(=O)Cn2cnc3sccc3c2=O)CC1 (stereo not drawn) | nt | -2.4 | nt | nt | 105.4 | -1.8 | nt | nt | nt
COc1ccc(C(c2nnnn2CC2CCCO2)N2CCN(c3cccc(C)c3C)CC2)cc1 (stereo not drawn) | 116.0 | 1.5 | 122.0* | 15.0 | nt | 15.8 | 106.0 | 2.0 | 107.0
COc1ccccc1C(c1nnnn1CC1CCCO1)N1CCC(C(N)=O)CC1 (stereo not drawn) | 85.0 | 9.1 | 74.0*[inhibitor] | -5.0 | 102.4 | 0.0 | 103.0 | -3.0 | 99.0
Cc1cc(C2=NNC(=NCCc3ccccc3)SC2)c(C)n1CC1CCCO1 (stereo not drawn) | 150.0* | -0.5 | 105.0 | 24.0 | 96.9 | 8.0 | 135.0 | 27.0 | 100.0
Cn1c(=O)c([N+](=O)[O-])c(NCCc2ccccc2)c2ccccc21 | 106.0 | 14.6 | 129.0* | 1.0 | 100.6 | 15.7 | 105.0 | 5.0 | 107.0
COc1ccc(NC(=O)CN(C)C(=O)c2ccc(NS(=O)(=O)c3ccc4[nH]c(=O)[nH]c4c3)cc2)cc1 | nt | -0.6 | nt | nt | 122.1 | -6.5 | nt | nt | nt
CCOC(=O)c1ccc(N/C=C/C(=O)c2ccccc2)cc1 | 91.0 | 3.5 | 100.0 | -12.0 | 101.5 | 14.3 | nt | nt | nt
Cc1c(N)cccc1Cl | nt | nt | nt | nt | 105.1 | nt | nt | nt | nt
COc1cc(/C=C/c2ccc3cccc(OC)c3n2)c(O)c([N+](=O)[O-])c1 | 55.0*[inhibitor] | -38.8 | 50.0*[inhibitor] | -15.0 | 101.8 | 0.2 | 94.0 | -7.0 | 92.0
CCOP(=O)(OCC)C1NC(=O)N(c2ccccc2)C1=O (stereo not drawn) | 110.0 | 4.0 | 109.0 | 9.0 | 92.2 | -3.7 | nt | nt | nt
Cc1ccccc1NC(=O)COC(=O)C1(C)CC1(Cl)Cl (stereo not drawn) | 1.0*[inhibitor] | 2.1 | 2.0*[inhibitor] | -20.0 | 101.0 | -9.2 | 93.0 | -10.0 | 89.0
Cc1c(C(=O)N(Cc2ccccc2)Cc2cccs2)cnn1-c1ccc(Cl)cc1 | 129.0 | 3.1 | 132.0* | 27.0 | 96.7 | 12.1 | 95.0 | -8.0 | 101.0
